Fewer inactive variants are shown than the library holds.
B1: tRNA (parent)
chain: GUUCCGUUGGCGUAAUGGUAACGCGUCUCCCUCCUAAGGAGAAGACUGCGGGUUCGAGUCCCGUACGGAACG

Variants of: B1
Assay: yeast fitness relative to wild type (ratio to wild type); higher = fitter; tRNA-Arg(CCU), competitive growth, 37 C, YPD
In short: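 Start and end populations of a pooled competition were compared by 100-nucleotide paired-end sequencing of gene amplicons. The Saccharomyces cerevisiae strains carried tRNA-Arg(CCU) gene variants at the native genomic locus, synthesised with a 3% per-site mutation rate at 69 sites, and competed in YPD at 37°C for 24 hours in six parallel replicates. Darwinian fitness relative to wild type was based on the change in genotype frequencies. Genotypes required ≥ 100 starting reads, and estimates < 0.5 were set to 0.5.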
For C5A A15G C33A, the yeast fitness was ≤ 0.5. With C5A A15U C24G the yeast fitness was ≤ 0.5. For C5A A14G C24A A43G G63U, the yeast fitness was ≤ 0.5. Variant C5A C31G C46A has a yeast fitness of 0.54. For C4U U16A G23A A36G C49G, the yeast fitness was ≤ 0.5. Variant C5A A14C has a yeast fitness of 0.603. C5A A15G C24G C29U C34G U35C C46G showed a yeast fitness of 0.527. In the case of C5A C24U U35C, the yeast fitness is reported as ≤ 0.5. Work on C5A A43G yielded a yeast fitness of 0.903. C5A A43U showed a yeast fitness of 0.783. Work on C5A A43C yielded a yeast fitness of 0.987. For C5A C11U C29U C31U A42C A69C, the yeast fitness was ≤ 0.5. For C5A C29G A36U A43G, the yeast fitness was ≤ 0.5. With C5A A15U U64C the yeast fitness was 0.615. For C5A A21U C55A C66U, the yeast fitness was ≤ 0.5. For C5A A20C C24A, the yeast fitness was 0.575. Variant C4U U47A C61A has a yeast fitness of 0.93. With C4U U26G C29U A65U the yeast fitness was ≤ 0.5. For C5A A14G A20U A37C C49A C66A, the yeast fitness was ≤ 0.5. Variant C4U U64A A70U has a yeast fitness of 0.66. Work on C5A C11U U13C yielded a yeast fitness of 0.57. For C5A A21G U32G, the yeast fitness was ≤ 0.5. Variant C5A C24U C29U C30A A37C A65C has a yeast fitness of 0.549. With C5A A14G C22G C62G the yeast fitness was ≤ 0.5. For C5A C30U C62G G68A, the yeast fitness was ≤ 0.5. For C5A A14G A40G G41A A45U U53C A57C, the yeast fitness was ≤ 0.5. With C5A C24U A36C C66U the yeast fitness was ≤ 0.5. With C4U U26C A36C U64A A70C the yeast fitness was ≤ 0.5. With C5A A15C C66U the yeast fitness was ≤ 0.5. In the case of C5A A36G, the yeast fitness is reported as 0.886. With C5A C27G C31G U59C the yeast fitness was ≤ 0.5. With C5A C11U U13G C29G C33A C46A the yeast fitness was 0.575. In the case of C5A C24U U35C C61A, the yeast fitness is reported as ≤ 0.5. For C5A C27U C46U, the yeast fitness was 0.739. In the case of C5A C24U G51A, the yeast fitness is reported as ≤ 0.5. With C5A C11U C30A A57G the yeast fitness was ≤ 0.5. With C5A C24G A70U the yeast fitness was ≤ 0.5. With C5A C30U U59C C62A the yeast fitness was ≤ 0.5. With C5A A43G C55U C66G the yeast fitness was ≤ 0.5. With C5A A15U U47C the yeast fitness was ≤ 0.5. With C4U U28C G38C C61U the yeast fitness was ≤ 0.5. Work on C5A C11G C33A G38A yielded a yeast fitness of 0.552. With C5A A15U G38C G39A A43C C60G A65C the yeast fitness was ≤ 0.5. With C5A C31A C46G the yeast fitness was ≤ 0.5. In the case of C5A A20C C22A A36C C61U, the yeast fitness is reported as 0.531. C5A A14C A15G C49A showed a yeast fitness of 0.572. In the case of C5A A40U A65U, the yeast fitness is reported as 0.636. Work on C4U U16G U47G yielded a yeast fitness of 0.602. C5A C27U G39A A40G showed a yeast fitness of 0.577. For C4U U19C C31A G41C C55A, the yeast fitness was ≤ 0.5. For C5A A40C G41A C46U G52C, the yeast fitness was ≤ 0.5. For C5A A43C A65U, the yeast fitness was ≤ 0.5. With C5A C24G U26A C29G A43U the yeast fitness was ≤ 0.5. With C5A A14G A43U the yeast fitness was ≤ 0.5. In the case of C5A C22G C27G A36U A40C G67A, the yeast fitness is reported as ≤ 0.5. For C5A C22G U47C, the yeast fitness was ≤ 0.5. For C5A A15C A69U, the yeast fitness was 0.552. Variant C5A A20C C22A C24U C31U has a yeast fitness of 0.685. In the case of C5A A20U C31G C49G, the yeast fitness is reported as ≤ 0.5. In the case of C5A A21U A65G, the yeast fitness is reported as 0.636. With C4U U28C C49G C61U the yeast fitness was ≤ 0.5. With C5A C29U A36U C66U G67A the yeast fitness was ≤ 0.5. C5A A20G C30A A40U G41C C61G G63C showed a yeast fitness of 0.565. For C4U U19A C31G A65C C66U, the yeast fitness was ≤ 0.5. For C5A A57G C66U, the yeast fitness was ≤ 0.5. With C5A C31U A40G C49U A70U the yeast fitness was ≤ 0.5. Work on C4U U16C C24U yielded a yeast fitness of 0.675. With C5A C11G C33A G38A C46G A70U the yeast fitness was ≤ 0.5. For C5A C22G C49U A57C, the yeast fitness was 0.779. C5A A15G gave a yeast fitness of 0.779. Variant C5A A15U has a yeast fitness of 0.626. For C4U U16A A40U, the yeast fitness was 0.666. In the case of C5A C24G C62A, the yeast fitness is reported as ≤ 0.5. In the case of C5A C29G G41A A43U, the yeast fitness is reported as 0.659. For C5A A21U G50A, the yeast fitness was ≤ 0.5. With C4U U47C C66U the yeast fitness was 0.766. In the case of C4U U19A A37G G44C A57U G68C, the yeast fitness is reported as ≤ 0.5. In the case of C5A C22G C27G A36U A40C, the yeast fitness is reported as ≤ 0.5. In the case of C5A C11G A42U U53A, the yeast fitness is reported as ≤ 0.5. With C5A A20U A36G the yeast fitness was ≤ 0.5. With C5A C24U A36C the yeast fitness was ≤ 0.5. With C5A C30U G68A the yeast fitness was ≤ 0.5. For C5A A36G C46A, the yeast fitness was 0.562. With C5A C30G the yeast fitness was 0.608. With C5A C30A the yeast fitness was 0.767. Variant C4U U26G G38U has a yeast fitness of 0.508. Work on C4U U28A C30U A57G yielded a yeast fitness of 0.547. In the case of C5A C22A, the yeast fitness is reported as 0.831. C5A A36C C46G gave a yeast fitness of 0.532. For C5A A37U C49U, the yeast fitness was ≤ 0.5. With C5A A65U the yeast fitness was 0.723. For C5A A21C, the yeast fitness was 0.821. With C5A C24G C29G A40C the yeast fitness was ≤ 0.5. Work on C5A C22G C24G C31U A43U G48A yielded a yeast fitness of 0.544. C5A A70C showed a yeast fitness of 0.982. With C5A A70U the yeast fitness was 0.822. In the case of C5A C11A U59A C60G, the yeast fitness is reported as ≤ 0.5. Variant C5A A14G C24A has a yeast fitness of 0.565. With C5A C11U G18C U19A C27A C33A C61G A70G the yeast fitness was ≤ 0.5. With C4U U26G C29U A65U G68A the yeast fitness was ≤ 0.5. C5A A43C A45U U53C gave a yeast fitness of 0.615. For C5A C29A A57G, the yeast fitness was ≤ 0.5. With C4U U35A A36U C61U the yeast fitness was ≤ 0.5. With C5A A20U A37G the yeast fitness was ≤ 0.5. For C5A C11G A45C C66G G68C, the yeast fitness was ≤ 0.5. Work on C4U U32A C49U yielded a yeast fitness of 0.61. In the case of C5A A14G C22G C27U A37U, the yeast fitness is reported as ≤ 0.5. Variant C5A A20U C27A A42G A43G A57C G67C has a yeast fitness of 0.565. For C5A A15U A21U U32C, the yeast fitness was ≤ 0.5. For C5A A20U A70G, the yeast fitness was ≤ 0.5. With C5A A20U C55U C61U A65G the yeast fitness was ≤ 0.5. For C4U U19A C30G A36C C66A G68C, the yeast fitness was ≤ 0.5. Variant C4U U26A A69U has a yeast fitness of 0.641. In the case of C5A C31G A42G, the yeast fitness is reported as ≤ 0.5. For C5A A65C A70C, the yeast fitness was 0.675. With C5A C22U U53C U59G C61G C62U the yeast fitness was ≤ 0.5. Variant C4U U47A has a yeast fitness of 0.86. In the case of C4U U47G, the yeast fitness is reported as 0.616. C4U U47C showed a yeast fitness of 1.06. In the case of C5A C22U C27G C30G A45U C62A, the yeast fitness is reported as ≤ 0.5. With C5A A21C A43U C46G G50U C61G the yeast fitness was ≤ 0.5. C5A A20C C22A A36C A69U showed a yeast fitness of 0.587. With C5A C11G G17A A37U C49A the yeast fitness was ≤ 0.5. In the case of C4U U32A G58C, the yeast fitness is reported as 0.592. Work on C5A C30A A57G yielded a yeast fitness of 0.565. For C5A C11A G17C A43U U59A, the yeast fitness was ≤ 0.5. C5A A14U G52A gave a yeast fitness of 0.603. In the case of C5A C24G G56A C62A, the yeast fitness is reported as ≤ 0.5. In the case of C5A A21C C34G C60G A70G, the yeast fitness is reported as ≤ 0.5. With C5A C11U the yeast fitness was 0.856. For C5A C11G, the yeast fitness was 0.657. In the case of C5A A42U G58A, the yeast fitness is reported as 0.614. C5A C22G A37C A40C showed a yeast fitness of 0.736. With C5A C24U C62A A69C the yeast fitness was ≤ 0.5. C4U U54C C62U gave a yeast fitness of 0.578. With C5A C27U G38A the yeast fitness was 0.565. For C5A A69G, the yeast fitness was 0.908. In the case of C5A C29A C34G, the yeast fitness is reported as ≤ 0.5. With C4U U32C the yeast fitness was 0.944. In the case of C5A C11G A57G, the yeast fitness is reported as ≤ 0.5. For C5A C11A A42U U53A A57C A65G, the yeast fitness was ≤ 0.5. For C5A A57C, the yeast fitness was 0.719. Work on C5A A57G yielded a yeast fitness of 0.767. For C5A C11G A21U C60G G67A, the yeast fitness was ≤ 0.5. For C4U U53C, the yeast fitness was 0.869. C4U U16C A42G G58A gave a yeast fitness of 0.552. With C5A A20U C31G G58A C62U A69C the yeast fitness was ≤ 0.5. With C5A C22U A57G the yeast fitness was 0.612. For C4U U59C A69C, the yeast fitness was 0.772. With C5A C22U G39A A69U the yeast fitness was ≤ 0.5. C5A A15G C33A C61U gave a yeast fitness of 0.531. For C5A C24U C29U C33U C34G A42U G58A, the yeast fitness was ≤ 0.5. With C5A A40U G67A the yeast fitness was 0.659. In the case of C5A C22U C29U A42U, the yeast fitness is reported as ≤ 0.5. With C4U U35C G50A C66A the yeast fitness was 0.689. Variant C5A A20C A36G has a yeast fitness of 0.626. C5A C27U G39C C49U gave a yeast fitness of 0.526. For C5A C30A C31G A37U C55U A57C C61A, the yeast fitness was 0.55. For C5A A20C C29G A65U, the yeast fitness was ≤ 0.5. In the case of C5A C22G C24G C31U A43U G48A A69U, the yeast fitness is reported as 0.507. In the case of C4U U26A C33A C34G, the yeast fitness is reported as ≤ 0.5. With C5A A45U the yeast fitness was 0.877. In the case of C5A A45G, the yeast fitness is reported as 0.937. Variant C5A C11G A37U C49A has a yeast fitness of 0.515. With C5A C30G C31G A65C the yeast fitness was ≤ 0.5. Variant C5A A14C C29A G41C has a yeast fitness of 0.683. With C5A A15C U16A C31G C34U A69U the yeast fitness was ≤ 0.5.

— the RNAGym collection of RNA variant scans (doi:10.1126/science.aae0568)
